Measurements: ChEMBL document CHEMBL3232919, “Imidazol-1-ylethylindazole voltage-gated sodium channel ligands are neuroprotective during optic neuritis in a mouse model of multiple sclerosis” (J Med Chem, 2014)

How the values were obtained:
Rattus norvegicus [1] = organism: Rattus norvegicus; assay: Neuroprotective activity in oxygen/glucose deprivation-induced Wistar rat hippocampal slice assessed as inhibition of cell death by measuring ATP level at 50 uM; format: functional
[2] = Displacement of [3H]sipatrigine from Wistar rat brain synaptosomes voltage-gated sodium channel by liquid scintillation counting; format: subcellular
[3] = Metabolic stability in rat liver microsomes assessed as drug turnover at 1 uM at 40 mins by LC-MS/MS analysis; format: ADME; settings: read-out: Drug metabolism
In short: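 Compound at 1 μM was incubated (n=2) with pooled rat liver microsomes (0.25 mg protein/ml) at 37°C for 0 and 40 min. Reactions were stopped with acetonitrile containing an internal standard, and parent disappearance was measured by LC-MS/MS. Percentage turnover was taken from peak heights relative to the zero-time samples.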

Rattus norvegicus [4] = organism: Rattus norvegicus; assay: Neuroprotective activity in oxygen/glucose deprivation-induced Wistar rat hippocampal slice assessed as inhibition of cell death by measuring ATP level; format: functional
Rattus norvegicus [5] = organism: Rattus norvegicus; assay: Neuroprotective activity in oxygen/glucose deprivation-induced Wistar rat hippocampal slice assessed as inhibition of cell death by measuring ATP level at 3 uM; format: functional
Rattus norvegicus [6] = organism: Rattus norvegicus; settings: Wistar, 1 uM
Rattus norvegicus [7] = organism: Rattus norvegicus; assay: Neuroprotective activity in oxygen/glucose deprivation-induced Wistar rat hippocampal slice assessed as inhibition of cell death by measuring ATP level at 30 uM normalized to tetrodotoxin; format: functional

Row | Structure (SMILES) | inhibition at 50 µM (Rattus norvegicus [1]) [%] | IC50 [2] [µM] | other results
1 | O=C(NCc1noc(-c2c3ccccc3nn2CCn2ccnc2)n1)c1ccc(OC(F)(F)F)cc1 | 31 | 0.7 | –
2 | CC(=O)Nc1ccc(C(=O)NCc2noc(-c3c4ccccc4nn3CCn3ccnc3)n2)cc1 | -14 | 59 | metabolised at 40 min, 1 µM [3]: 45%
3 | COc1ccc(C(=O)NCc2noc(-c3c4ccccc4nn3CCn3ccnc3)n2)cc1 | 55 | 6.2 | –
4 | O=S(=O)(NCc1noc(-c2nn(CCn3ccnc3)c3ccccc23)n1)c1ccc(OC(F)(F)F)cc1 | 0 | 4.9 | –
5 | COc1ccc(C(=O)NCc2noc(-c3nn(CCn4ccnc4)c4ccccc34)n2)c(OC)c1OC | 37 | 5.3 | –
6 | O=C(NCc1noc(-c2c3ccccc3nn2CCn2ccnc2)n1)c1cccc(F)c1F | 2 | 3.6 | –
7 | CC(=O)Nc1ccc(S(=O)(=O)NCc2noc(-c3c4ccccc4nn3CCn3ccnc3)n2)cc1 | 25 | 17 | metabolised at 40 min, 1 µM [3]: 54%
8 | Cc1cc(C(=O)NCc2noc(-c3c4ccccc4nn3CCn3ccnc3)n2)ccc1[N+](=O)[O-] | 43 | 1.7 | –
9 | Cc1cccc(C(=O)NCc2noc(-c3c4ccccc4nn3CCn3ccnc3)n2)c1 | 41 | 2.5 | –
10 | CC(C)(C)c1ccc(C(=O)NCc2noc(-c3nn(CCn4ccnc4)c4ccccc34)n2)cc1 | 40 | 1.2 | –
11 | CC(C)(C)OC(=O)NCc1noc(-c2c3ccccc3nn2CCn2ccnc2)n1 | 35 | 15.5 | metabolised at 40 min, 1 µM [3]: 70%
12 | COc1cccc(C(=O)NCc2noc(-c3c4ccccc4nn3CCn3ccnc3)n2)c1 | 63 | 5 | –
13 | O=S(=O)(NCc1noc(-c2nn(CCn3ccnc3)c3ccccc23)n1)c1ccc(Cl)cc1 | 21 | 10 | –
14 | CC(C)(C)OC(=O)NCc1noc(-c2c3ccccc3nn2CCc2cccs2)n1 | 1 | 166 | –
15 | COc1cccc(C(=O)NCc2noc(-c3c4ccccc4nn3CCn3ccnc3)n2)c1OC | 88 | 5.8 | EC50 (Rattus norvegicus [4]): 12.3 µM
16 | O=C(NCc1noc(-c2nn(CCn3ccnc3)c3ccccc23)n1)c1cccc(OC(F)(F)F)c1 | 37 | 1.5 | metabolised at 40 min, 1 µM [3]: 78%
17 | NCc1noc(-c2c3ccccc3nn2Cc2ccccc2)n1 | 57 | – | –
18 | Cc1oncc1Cn1nc(-c2nc(CNC(=O)OC(C)(C)C)no2)c2ccccc21 | 39 | 339 | –
19 | Cc1ccccc1S(=O)(=O)NCc1noc(-c2nn(CCn3ccnc3)c3ccccc23)n1 | 57 | 4.9 | –
20 | O=S(=O)(NCc1noc(-c2c3ccccc3nn2CCn2ccnc2)n1)c1ccccc1 | 38 | 1.7 | EC50 (Rattus norvegicus [4]): 29.5 µM; metabolised at 40 min, 1 µM [3]: 97%
21 | CC(C)(C)OC(=O)NCc1noc(-c2nn(Cc3ccc(-n4cccn4)cc3)c3ccccc23)n1 | 20 | 617 | –
22 | Cc1oncc1Cn1nc(-c2nc(CN)no2)c2ccccc21 | 19 | 15 | –
23 | NCc1noc(-c2nn(Cc3ccc(-n4cccn4)cc3)c3ccccc23)n1 | 26 | 6.2 | –
24 | CC(C)(C)OC(=O)NCc1noc(-c2nn(Cc3ccc4c(c3)OCO4)c3ccccc23)n1 | -3 | 6 | –
25 | NCc1noc(-c2c3ccccc3nn2CCn2ccnc2)n1 | 8 | 14 | metabolised at 40 min, 1 µM [3]: 57%

Row | Structure (SMILES) | inhibition at 50 µM (Rattus norvegicus [1]) [%] | IC50 [2] [µM] | other results
26 | COc1cccc(C(=O)NCc2noc(-c3nn(CCn4ccnc4)c4ccccc34)n2)c1OC | 69 | 7.1 | –
27 | NCc1noc(-c2nn(-c3ccccn3)c3ccccc23)n1 | -11 | 32 | –
28 | NCc1noc(-c2nn(Cc3ccc4c(c3)OCO4)c3ccccc23)n1 | 44 | 2.1 | –
29 | NCc1noc(-c2nn(Cc3ccccc3)c3ccccc23)n1 | – | – | EC50 (Rattus norvegicus [4]): 35 µM
30 | CN1CCN(c2ncc(-c3cc(Cl)cc(Cl)c3Cl)c(N)n2)CC1 [SIPATRIGINE] | – | – | inhibition at 3 µM (Rattus norvegicus [5]): 93%
31 | O=C(NCc1noc(-c2c3ccccc3nn2CCn2ccnc2)n1)c1ccc2c(c1)OCO2 | 27 | 5 | –
32 | COc1cccc(S(=O)(=O)NCc2noc(-c3nn(CCn4ccnc4)c4ccccc34)n2)c1OC | 37 | > 500 | –
33 | Cc1oncc1Cn1nc(-c2nc(CNC(=O)c3ccccc3)no2)c2ccccc21 | 19 | > 2000 | –
34 | CC(C)(C)c1ccc(S(=O)(=O)NCc2noc(-c3nn(CCn4ccnc4)c4ccccc34)n2)cc1 | 16 | 4.4 | –
35 | NCc1noc(-c2c3ccccc3nn2CCc2cccs2)n1 | 36 | 0.6 | –
36 | NCc1noc(-c2nn(CCn3ccnc3)c3ccccc23)n1 | -2 | 148 | –
37 | O=C(NCc1noc(-c2nn(CCn3ccnc3)c3ccccc23)n1)c1cccc2[nH]ccc12 | 52 | 13 | –
38 | O=C(NCc1noc(-c2c3ccccc3nn2CCc2cccs2)n1)c1ccccc1 | -2 | > 1000 | –
39 | CC(C)(C)OC(=O)NCc1noc(-c2nn(-c3ccccn3)c3ccccc23)n1 | 18 | 74 | –
40 | O=S(=O)(NCc1noc(-c2nn(CCn3ccnc3)c3ccccc23)n1)c1cccc(C(F)(F)F)c1 | 38 | 2.1 | –
41 | CC(C)(C)OC(=O)NCc1noc(-c2nn(CCn3ccnc3)c3ccccc23)n1 | 56 | 7.4 | –
42 | COc1ccccc1C(=O)NCc1noc(-c2c3ccccc3nn2CCn2ccnc2)n1 | 54 | 7.1 | –
43 | O=C(NCc1noc(-c2c3ccccc3nn2CCn2ccnc2)n1)c1ccc(Cl)cc1 | 42 | 2.2 | –
44 | O=C(NCc1noc(-c2c3ccccc3nn2CCn2ccnc2)n1)c1ccc2ccccc2c1 | 22 | 0.4 | –
45 | O=C(NCc1noc(-c2c3ccccc3nn2Cc2ccccn2)n1)c1ccccc1 | 58 | 41 | –
46 | CC(C)(C)OC(=O)NCc1noc(-c2c3ccccc3nn2Cc2ccccn2)n1 | 42 | 23 | –
47 | NCc1noc(-c2c3ccccc3nn2Cc2ccccn2)n1 | 25 | > 10000 | –
48 | NC1=N[C@H](O)[C@H]2[C@H]3O[C@]4(O)O[C@@H]([C@@H](O)[C@@]2(N1)[C@@H]4O)[C@]3(O)CO | – | – | inhibition (Rattus norvegicus [6]): 100%
49 | Cc1ccccc1C(=O)NCc1noc(-c2c3ccccc3nn2CCn2ccnc2)n1 | 62 | 2.9 | –
50 | Nc1nnc(-c2cccc(Cl)c2Cl)c(N)n1 [LAMOTRIGINE] | – | – | inhibition (INH) (Rattus norvegicus [7]): 33%
